Screens: PubChem BioAssay, several laboratories
Sampled rows, rich in hits. Any-hit rate of the full collection: about 2%.
Autophagy HCS = autophagy modulation, high-content screen; 190,000 tested, 0.98% active; MEF GFP-LC3 puncta imaging; test concentration mostly 10 µM; calls only at 10 µM (by protocol);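 active = percentage of spot-positive cells more than 3 SD above its plate mean, without a fluorescence outlier flag or 80% toxicity; inconclusive = no clear call, values can overlap the other calls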;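 also: spot-positive cell cutoff set from DMSO-treated cells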
Ins promoter up = MIN6 insulin promoter up-regulation | MIN6 insulin promoter-GFP reporter, high-content imaging; hits give high values | z-score at 5 µM | 190,000 tested, 0.3% active | AID 1625;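 active = z-score above 3 at 5 µM with at least 500 cells counted in the well; inconclusive = wells under 500 cells, flagged as cytotoxic or low count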
Furin inhibitor = human furin inhibition; P09958; purified furin, fluorogenic substrate cleavage; inhibition, % at 20 µM or 30 µM; 220,000 tested, 0.061% active; AID 463115; in the data active = inhibition above about 25%
Target sequence (P09958 108-714 limits assumed): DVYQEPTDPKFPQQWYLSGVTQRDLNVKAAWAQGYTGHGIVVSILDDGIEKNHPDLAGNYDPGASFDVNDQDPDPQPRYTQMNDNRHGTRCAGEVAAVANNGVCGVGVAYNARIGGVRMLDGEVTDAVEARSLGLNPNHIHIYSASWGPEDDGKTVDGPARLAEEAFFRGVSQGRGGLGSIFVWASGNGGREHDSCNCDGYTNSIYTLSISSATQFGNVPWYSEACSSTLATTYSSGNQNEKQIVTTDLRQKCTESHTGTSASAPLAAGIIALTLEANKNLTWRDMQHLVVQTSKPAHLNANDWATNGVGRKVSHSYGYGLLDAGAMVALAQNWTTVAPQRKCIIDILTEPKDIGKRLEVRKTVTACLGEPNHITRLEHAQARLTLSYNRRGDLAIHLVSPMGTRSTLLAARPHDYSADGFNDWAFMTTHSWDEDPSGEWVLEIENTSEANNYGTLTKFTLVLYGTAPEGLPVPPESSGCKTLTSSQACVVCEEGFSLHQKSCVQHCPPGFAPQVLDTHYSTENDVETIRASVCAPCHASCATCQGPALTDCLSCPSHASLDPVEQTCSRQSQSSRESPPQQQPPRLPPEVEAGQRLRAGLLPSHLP
Insulin prom inh = TRM-6 insulin promoter activity inhibition; 130,000 tested, 0.9% active; inhibition, % at 2 µM; TRM-6 cells (human fetal islet line), insulin promoter-eGFP reporter, imaging; reporter expression induced with tamoxifen; AID 1273;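 active = inhibition above the mean plus 3 SD, with well images judged a real hit on visual review, cut at about 60% in these data, passing the limit was not always enough; inconclusive = inhibition over the cutoff but images rejected on review; inactive = inhibition not above the cutoff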
Dynein cargo inh = dynein cargo transport inhibition; 3617.4 mouse cells, GR-EGFP nuclear translocation imaging; test concentration mostly 20 µM; stimulated with dexamethasone, 1 µM; hits give low values; z-score, hits read low; AID 1381; 220,000 tested, 0.47% active;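 active = plate z-score of nuclear minus cytoplasmic receptor signal below a set negative limit, without overly bright fluorescence or cell loss, cut at about -3.5 in these data, passing the limit was not always enough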;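 also: z-score of nuclear minus cytoplasmic ring GR-EGFP intensity difference per well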
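Buffer or medium: tetracycline-free induction medium containing charcoal-stripped FBS / Reagent: dexamethasone agonist, 1.0 µM final, for 30 min / Technique: automated 10x imaging of fixed Hoechst-stained cells / Times: induction 48 h, compound 1 h, agonist 30 min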
HSV augment = increases HSV replication in cells; 220,000 tested, 0.005% active; maximum fold increase; HSV replication augmentation in cells, fold increase; AID 1956; in the data active = maximum fold increase above about 1.5; inconclusive = no clear call, values can overlap the other calls; tested in PC3 cells
Dynein confirm = dynein cargo transport inhibition, confirmation; calls only at 20 µM; shares compounds with Dynein cargo inh; 3617.4 GR-EGFP nuclear translocation imaging, dexamethasone-induced; 1,000 tested, 69% active;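 active = inhibition of receptor movement into the nucleus at or above a set limit in both runs, with normal cell brightness and cell count; inconclusive = limit reached in only one run, brightness and count normal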;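 also: dexamethasone at 1 µM final in well for 30 min; nuclear minus cytoplasmic GR-EGFP mean intensity difference in channel 2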
Active calls of the source: *; i = inactive; ? = inconclusive; nt = no result shown; + = active, no number.

SMILES | Autophagy HCS | Ins promoter up | Furin inhibitor | Insulin prom inh | Dynein cargo inh | HSV augment | Dynein confirm
Cc1[nH]c2ccccc2c1CN1CCc2ccccc2C1 | i | ? | -23.2 | 6.5 | -3.83* | i | i
Cc1cc(OCC(=O)Nc2ccc(S(=O)(=O)NC3=NCCCCC3)cc2)c(C(C)C)cc1Cl | i | -0.48 | -11.8 | 20.0 | -0.0218 | i | nt
COC(=O)c1scc(C)c1NC(=O)/C=C/C(=O)O | nt | -0.45 | -30.7 | nt | -3.76* | i | i
CC(=O)N(CCC(c1ccco1)C(C)C)Cc1ccc(Cl)cc1 (stereo not given) | nt | nt | -19.1 | nt | -4.66* | i | i
O=[N+]([O-])c1ccc(/C=C/C2=NN(c3ccccc3)C(c3ccco3)C2)o1 (stereo not given) | + | nt | -20.3 | nt | -6.82 | ? | +
COc1ccc(/C=C/C(=O)c2cc(Br)ccc2O)cc1OC | i | -1.2 | -32.5 | nt | -0.366 | i | nt
CC1(C)Cc2c(sc3ncn4nnnc4c23)CO1 | nt | 0.25 | nt | nt | nt | nt | nt
Cc1ccccc1OCC(O)CN1CCN(CCN2C(=O)c3cccc4cccc(c34)C2=O)CC1 (stereo not given) | i | -0.53 | -19.6 | nt | 1.2 | i | nt
O=[N+]([O-])/C=C/c1cn(Cc2ccc(F)cc2)c2ccccc12 | i | nt | -5.0 | -13.3 | -3.87* | i | +
O=C1OC(/C=C/c2ccccc2)=NC/1=C/C=C/c1ccccc1 | i | -0.03 | -0.2 | 25.0 | -0.714 | i | nt
CCC1(C)NC(=O)N(CC(=O)N2N=C(c3ccccc3)CC2c2ccc(OC)cc2)C1=O (stereo not given) | i | 0.03 | -21.7 | nt | -0.0483 | i | nt
CC(=O)Nc1cccc(C(=O)/C=C/c2ccc(F)cc2)c1 | i | -1.13 | -17.8 | nt | -3.86* | i | +
CCOc1ccc(NC(=O)c2ccc(NC(=O)CSc3nc4ccccc4c(=O)[nH]3)cc2)cc1 | i | -0.34 | -29.7 | nt | 0.526 | i | nt
COc1ccccc1N1C(=O)CC(Sc2n[nH]c(-c3cccc(C)c3)n2)C1=O (stereo not given) | i | -5.2 | -11.0 | 20.0 | -3.61* | i | +
O=C(O)c1ccc(N/N=C/c2cn(Cc3ccc(F)cc3)c3ccccc23)cc1 | nt | -0.91 | -16.9 | nt | -0.95 | i | nt
COc1cc(NC(=O)Cn2ncc(Cl)c(Cl)c2=O)c(C)cc1[N+](=O)[O-] | + | ? | -16.5 | nt | -3.82* | i | +
NNC(=O)Cn1c(-c2nonc2N)nc2ccccc21 | i | 0.07 | -28.7 | nt | -0.232 | i | nt
Cc1ccc(-n2nnnc2C(Cl)(Cl)c2nnnn2-c2ccc(C)cc2)cc1 | i | 0.93 | -20.1 | nt | -4.6* | i | +
CCSc1nnc(-c2ccc(Cl)cc2)c2ccccc12 | i | -0.84 | -26.1 | -29.2 | -0.892 | i | nt
O=C(NCc1cccnc1)/C(=C\c1ccc(-c2ccc(Cl)c(Cl)c2)o1)S(=O)(=O)c1ccccc1 | i | -1.66 | -19.3 | -92.9 | -4.21* | i | +
Cc1cccc2cc3c(N)c(C(=O)N4CCc5ccccc54)sc3nc12 | + | 4.42* | -14.7 | -233.3 | -11.2 | i | i
O=C(O)/C(=C\c1ccccc1OC(F)F)Sc1nnc(-c2ccc(F)cc2)o1 | i | 0.1 | -25.9 | -14.3 | -0.847 | i | nt
O=c1[nH]c(CN2CCc3ccccc3C2)nc2ccccc12 | i | 0.54 | -10.5 | 39.5 | 0.181 | i | nt
COc1ccccc1N1C(=O)C2CC(C)=C(C)CC2C1=O (stereo not given) | i | -0.16 | -17.1 | -35.7 | -0.94 | i | nt
CN(C)S(=O)(=O)c1ccc(NC(=O)CNc2cc(S(=O)(=O)N3CCCC3)ccc2OCC(F)(F)F)cc1 | i | nt | -6.0 | -32.1 | -0.64 | i | nt
SMILES | Autophagy HCS | Ins promoter up | Furin inhibitor | Insulin prom inh | Dynein cargo inh | HSV augment | Dynein confirm
CCCCCCc1cc2cc(-c3nnc(-c4ccccc4O)o3)c(=O)oc2cc1O | + | 7.49* | -0.8 | -269.6 | -5.56 | nt | +
COc1ccc2nccc(C(N)=O)c2c1 | nt | -0.39 | -15.0 | nt | 0.484 | i | nt
CCOc1cc(/C=C2/COc3ccccc3C2=O)ccc1OCC(=O)N(C)C | i | -0.62 | -4.8 | nt | -3.56* | i | +
Cc1c(N=C2SCC(=O)N2/N=C\c2ccc(Br)cc2)c(=O)n(-c2ccccc2)n1C | i | 0.04 | -26.9 | -20.0 | -0.656 | i | nt
Cc1ccnc2nc(C(=O)OCC(=O)c3c[nH]c4ccccc34)nn12 | nt | 0.04 | -13.1 | nt | 0.363 | i | nt
COc1ccccc1NC(=O)Cc1noc(CSc2nnc(C)n2C)n1 | i | 0.45 | -15.8 | 0.0 | -0.524 | i | nt
COc1ccc(NC(=O)CSc2nc(-c3ccc(C)cc3)cc(C(F)(F)F)c2C#N)cc1 | i | 0.08 | -36.4 | nt | 0.622 | i | nt
COc1ccc(NC(=O)/C(Cl)=C(/Cl)S(=O)(=O)Cc2ccccc2)cn1 | + | nt | -23.8 | -63.3 | -5.56* | i | +
COc1ccc(/C=C/C(=O)c2cc(Br)ccc2OC(=O)c2ccco2)cc1OC | i | -0.64 | -3.9 | -21.4 | -3.69* | i | +
CC1C/C(=C/c2ccco2)C(=O)/C(=C/c2ccco2)C1 (stereo not given) | i | 0.76 | -13.4 | -24.1 | -3.73 | i | +
O=C(/C=C/c1ccc(Cl)cc1)c1cccnc1 | i | 0.14 | -14.9 | 44.8 | -5.09* | i | +
CN(CCO)CC(O)Cn1cnc2c1c(=O)n(C)c(=O)n2C (stereo not given) (tested in a mixture with another compound) | i | nt | 1.4 | -38.1 | 0.741 | i | nt
Cc1ccc(C)c(NC(=O)Cc2ccc(S(=O)(=O)N3CCCCC3)s2)c1 | i | 0.1 | -12.5 | nt | 0.846 | i | nt
C=C1C(=O)[C@@]23[C@H](O)C[C@@H]4C(C)(C)CC[C@H](O)[C@]4(C)[C@@H]2C[C@H](O)[C@@H]1[C@H]3O | i | nt | -11.8 | -55.0 | -5.11* | i | +
CCOc1ccc2nc(SC3CC(=O)N(c4ccc(OC)cc4OC)C3=O)sc2c1 (stereo not given) | i | -0.36 | -14.8 | 21.1 | -4.9* | i | +
COc1ccc(C(=O)CCN2CCN(c3ccccc3F)CC2)cc1 | i | 1.12 | -20.0 | -25.6 | -0.826 | i | nt
Cc1c(N=Cc2ccc(Br)s2)cccc1[N+](=O)[O-] | i | 0.43 | -8.6 | nt | 0.451 | i | nt
Cc1ccccc1CSc1ccc2nnc(-c3ccccn3)n2n1 | i | -0.42 | -14.3 | nt | 0.562 | i | nt
CC(C)N=c1scc(-c2cccs2)n1/N=C/c1ccc(O)c(O)c1O | i | -0.57 | 1.1 | 27.0 | -4.16* | i | +
CCOC(=O)/C=c1\s/c(=C\c2ccccc2C)c(=O)n1CC(=O)NCc1ccc2c(c1)OCO2 | i | -0.15 | -2.6 | nt | 1.15 | i | nt
COc1cccc(C2CC(C(F)(F)F)n3nc(C(=O)NCc4cccnc4)cc3N2)c1 (stereo not given) | i | -0.38 | -25.6 | 0.0 | -3.59* | i | i
COc1ccc(S(=O)(=O)N2CCOCC2)cc1NC(=O)Cn1nnc2ccccc2c1=O | i | -0.13 | -17.3 | nt | -0.574 | i | nt
CC1=NN(c2ccccc2)C(=O)/C1=C\C=C\c1ccccc1 | nt | -0.84 | 2.6 | nt | -5.27* | i | +
